Among the data in ChEMBL document CHEMBL1795297, “Design, synthesis and molecular docking studies of novel triazole as antifungal agent” (2011) are MIC80 values, retold here.

Holding throughout (assay type): functional
For experiment [1], the system named is Candida albicans. The experiment can be described thus: Antifungal activity against Candida albicans ATCC Y0109 after 24 hrs by micro-broth dilution method. The following applies: ATCC Y0109, 24 h. The method, boiled down:
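ATCC quality-control strain, tested in every assay. NCCLS M27-A2 broth microdilution. Compounds were dissolved in DMSO, serially diluted in growth medium, inoculated and incubated at 35 °C, with growth read at 24 h. MIC80 is the first well with about 80% growth reduction relative to the drug-free control. Each test was run three times and the mean of replicates taken.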
(In general: Dilution methods test growth across graded concentrations, often in twofold steps.)

For experiment [2], the system named is Cryptococcus neoformans. The experiment can be described thus: Antifungal activity against Cryptococcus neoformans ATCC BLS108 after 72 hrs by micro-broth dilution method. The following applies: ATCC BLS108, 72 h. The method, boiled down: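 Quality-control ATCC strain included in each assay. Microbroth dilution per NCCLS M27-A2. DMSO-dissolved compounds were serially diluted in growth medium, inoculated and held at 35 °C, with MIC read at 72 h. MIC80 is the first well showing about 80% growth reduction versus the drug-free well. Tests were done in triplicate and the mean reported.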

Experiment [3] concerns Aspergillus fumigatus. The experiment can be described thus: Antifungal activity against Aspergillus fumigatus clinical isolate by micro-broth dilution method. The method, boiled down: (§1)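 Clinical isolate. MIC by broth microdilution following the NCCLS M27-A2 reference method for yeasts. Compounds were dissolved in DMSO, serially diluted in growth medium, inoculated and incubated at 35 °C. MIC80 is the first well with about 80% less growth than the drug-free well. Each test was run three times and the mean of replicates reported.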

Experiment [4] deals with Candida parapsilosis. Put plainly: Antifungal activity against Candida parapsilosis clinical isolate by micro-broth dilution method. Conditions: Lodderomyces parapsilosis. The method in brief: as §1
Experiment [5] concerns Candida tropicalis. The experiment can be described thus: Antifungal activity against Candida tropicalis clinical isolate by micro-broth dilution method. The method in brief:
as §1

Experiment [6] has as its system Trichophyton rubrum. Put plainly: Antifungal activity against Trichophyton rubrum clinical isolate by micro-broth dilution method. The method in brief: as §1
Experiment [7] is described as follows: Antifungal activity against Fonsecaea compacta clinical isolate by micro-broth dilution method. The method, boiled down: as §1
Experiment [8] has as its system Nannizzia gypsea. The experiment can be described thus: Antifungal activity against Microsporum gypseum clinical isolate by micro-broth dilution method. The method in brief: as §1

≈ marks a conversion by molar mass, not a printed value.

Usually MIC80 stands for the lowest concentration that inhibits either 80% of growth or 80% of the strains tested, depending on the study. Regarding `O=C(Nc1ccc(N2CCN(CC(O)(Cn3cncn3)c3ccc(F)cc3F)CC2)c(C(F)(F)F)c1)c1cccc(C(F)(F)F)c1` (stereo not drawn), the MIC80 in experiment [1] was 0.0625 µg/mL (≈ 0.0955 µM); in experiment [2], 0.0625 µg/mL (≈ 0.0955 µM); in experiment [3] it was 16 µg/mL (≈ 24.4 µM).

With `O=C(Nc1ccc(N2CCN(CC(O)(Cn3cncn3)c3ccc(F)cc3F)CC2)c(C(F)(F)F)c1)c1ccc(F)cc1` (stereo not drawn), the MIC80 came to 4 µg/mL (≈ 6.62 µM) in experiment [1]; 0.25 µg/mL (≈ 0.414 µM) in experiment [4]; 1 µg/mL (≈ 1.65 µM) in experiment [5]; 16 µg/mL (≈ 26.5 µM) in experiment [2]; 4 µg/mL (≈ 6.62 µM) in experiment [6]; 4 µg/mL (≈ 6.62 µM) in experiment [7]. For the same molecule, the MIC80 worked out at 1 µg/mL (≈ 1.65 µM) in experiment [8] and 4 µg/mL (≈ 6.62 µM) in experiment [3].

Turning to `O=C(Nc1ccc(N2CCN(CC(O)(Cn3cncn3)c3ccc(F)cc3F)CC2)c(C(F)(F)F)c1)c1ccncc1` (stereo not drawn), the MIC80 in experiment [1] turned out to be 0.0625 µg/mL (≈ 0.106 µM); in experiment [2], 0.25 µg/mL (≈ 0.425 µM); in experiment [3], 1 µg/mL (≈ 1.7 µM).

For the molecule `O=C(Nc1ccc(N2CCN(CC(O)(Cn3cncn3)c3ccc(F)cc3F)CC2)c(C(F)(F)F)c1)c1cccnc1` (stereo not drawn), the MIC80 in experiment [1] came to 0.0625 µg/mL (≈ 0.106 µM); in experiment [2], 0.25 µg/mL (≈ 0.425 µM); in experiment [3], 4 µg/mL (≈ 6.81 µM).

On to `O=C(/C=C/c1cccc(Cl)c1)Nc1ccc(N2CCN(CC(O)(Cn3cncn3)c3ccc(F)cc3F)CC2)c(C(F)(F)F)c1` (stereo not drawn), for which the MIC80 in experiment [1] is 0.25 µg/mL (≈ 0.386 µM); in experiment [2], 0.25 µg/mL (≈ 0.386 µM); in experiment [3], 4 µg/mL (≈ 6.18 µM).

`O=C(Nc1ccc(N2CCN(CC(O)(Cn3cncn3)c3ccc(F)cc3F)CC2)c(C(F)(F)F)c1)c1ccc(Cl)cc1Cl` (stereo not drawn): the MIC80 in experiment [1], in experiment [2] and in experiment [3] was 0.25 µg/mL (≈ 0.381 µM) each time.

As to `Cc1ccc(/C=C/C(=O)Nc2ccc(N3CCN(CC(O)(Cn4cncn4)c4ccc(F)cc4F)CC3)c(C(F)(F)F)c2)cc1` (stereo not drawn), the MIC80 in experiment [1] was found to be 0.25 µg/mL (≈ 0.399 µM); in experiment [2], 1 µg/mL (≈ 1.6 µM); in experiment [3] it was 4 µg/mL (≈ 6.38 µM).

For the molecule `O=C(/C=C/c1ccc(Br)cc1)Nc1ccc(N2CCN(CC(O)(Cn3cncn3)c3ccc(F)cc3F)CC2)c(C(F)(F)F)c1` (stereo not drawn), the MIC80 in experiment [1] was 1 µg/mL (≈ 1.45 µM); in experiment [2] it was 0.25 µg/mL (≈ 0.362 µM); in experiment [3], 1 µg/mL (≈ 1.45 µM).

As for `O=C(/C=C/c1ccc(Cl)c(Cl)c1)Nc1ccc(N2CCN(CC(O)(Cn3cncn3)c3ccc(F)cc3F)CC2)c(C(F)(F)F)c1` (stereo not drawn), the MIC80 was 0.25 µg/mL (≈ 0.367 µM) in experiment [1], 0.25 µg/mL (≈ 0.367 µM) in experiment [2] and 4 µg/mL (≈ 5.87 µM) in experiment [3].

As to `O=C(/C=C/c1ccco1)Nc1ccc(N2CCN(CC(O)(Cn3cncn3)c3ccc(F)cc3F)CC2)c(C(F)(F)F)c1` (stereo not drawn), the figures for the MIC80 in experiment [1], in experiment [2] and in experiment [3] were 0.25 µg/mL (≈ 0.415 µM), 0.25 µg/mL (≈ 0.415 µM) and 4 µg/mL (≈ 6.64 µM), respectively.

Turning to `O=C(/C=C/c1ccccc1[N+](=O)[O-])Nc1ccc(N2CCN(CC(O)(Cn3cncn3)c3ccc(F)cc3F)CC2)c(C(F)(F)F)c1` (stereo not drawn), the MIC80 was 0.25 µg/mL (≈ 0.38 µM) in experiment [1], 0.25 µg/mL (≈ 0.38 µM) in experiment [2] and above 64 µg/mL in experiment [3].

As to `O=C(/C=C/c1ccc(F)cc1)Nc1ccc(N2CCN(CC(O)(Cn3cncn3)c3ccc(F)cc3F)CC2)c(C(F)(F)F)c1` (stereo not drawn), the MIC80 in experiment [1] came to 0.0156 µg/mL (≈ 0.0247 µM); in experiment [2], 0.25 µg/mL (≈ 0.396 µM); in experiment [3] it was 4 µg/mL (≈ 6.34 µM).

Turning to `O=C(/C=C/c1ccc(Cl)cc1)Nc1ccc(N2CCN(CC(O)(Cn3cncn3)c3ccc(F)cc3F)CC2)c(C(F)(F)F)c1` (stereo not drawn), the MIC80 in experiment [1] came to 1 µg/mL (≈ 1.55 µM); in experiment [2] it was 0.25 µg/mL (≈ 0.386 µM); in experiment [3], 1 µg/mL (≈ 1.55 µM).

For the molecule `O=C(/C=C/c1cccc(Br)c1)Nc1ccc(N2CCN(CC(O)(Cn3cncn3)c3ccc(F)cc3F)CC2)c(C(F)(F)F)c1` (stereo not drawn), the MIC80 in experiment [1] came to 0.25 µg/mL (≈ 0.362 µM); in experiment [2] it was 0.25 µg/mL (≈ 0.362 µM); in experiment [3] it was 1 µg/mL (≈ 1.45 µM).

`O=C(/C=C/c1cccc(F)c1)Nc1ccc(N2CCN(CC(O)(Cn3cncn3)c3ccc(F)cc3F)CC2)c(C(F)(F)F)c1` (stereo not drawn): the MIC80 in experiment [1] came to 0.25 µg/mL (≈ 0.396 µM); in experiment [2] it was 0.25 µg/mL (≈ 0.396 µM); in experiment [3], 16 µg/mL (≈ 25.4 µM).

Regarding `O=C(Nc1ccc(N2CCN(CC(O)(Cn3cncn3)c3ccc(F)cc3F)CC2)c(C(F)(F)F)c1)c1ccco1` (stereo not drawn), the MIC80 in experiment [1] came to 0.0625 µg/mL (≈ 0.108 µM); in experiment [2], 0.25 µg/mL (≈ 0.434 µM); in experiment [3], 1 µg/mL (≈ 1.73 µM).
